Data taken from article PMC3005096 (Steroids, 2010).
Read-outs that look alike come from different tables or passages of the source.

How the values were obtained:
[1] = biological target: T1, VDR-EGFP fusion protein (Homo sapiens, UniProt P11473); assay: VDR translocation into the nucleus; format: cell-based; conditions: SKMEL-188 transduced with pLenti-CMV-VDR-EGFP, 10 nM, 90 min
T1 sequence (P11473 1-427): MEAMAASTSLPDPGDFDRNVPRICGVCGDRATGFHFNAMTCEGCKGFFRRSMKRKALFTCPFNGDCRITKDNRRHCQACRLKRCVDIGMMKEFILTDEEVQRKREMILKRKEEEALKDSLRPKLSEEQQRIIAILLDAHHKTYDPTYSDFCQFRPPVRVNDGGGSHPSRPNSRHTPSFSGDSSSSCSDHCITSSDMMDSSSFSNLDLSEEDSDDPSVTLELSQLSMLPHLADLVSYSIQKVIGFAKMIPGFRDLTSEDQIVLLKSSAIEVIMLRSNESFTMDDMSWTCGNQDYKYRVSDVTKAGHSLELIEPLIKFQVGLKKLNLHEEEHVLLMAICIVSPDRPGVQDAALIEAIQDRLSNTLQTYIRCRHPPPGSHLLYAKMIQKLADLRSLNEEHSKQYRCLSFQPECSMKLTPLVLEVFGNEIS
Method in brief: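 SKMEL-188 cells were stably transduced with a lentiviral CMV-driven VDR-EGFP fusion construct (10 MOI, 6 μg/ml polybrene). They were exposed to compound for 90 min, fixed in 4% paraformaldehyde, mounted and examined by fluorescence microscopy. In at least 10 fields, cells with fluorescent nuclei were counted and expressed as % of total cells. Student's t-test.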

[2] = tested on: SKMEL-188 cells; assay: [3H]-thymidine incorporation; format: cell-based, human; conditions: SKMEL-188, 72 h, [3H]-thymidine last 4 h
Method in brief: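 SKMEL-188 cells were grown in Ham's F-10 with 5% charcoal-treated FBS and synchronized at G0/G1 in serum-free medium. Compounds were added in fresh medium with 5% charcoal-treated FBS for 72 h. [3H]-thymidine (88.0 Ci/mmol) was present at 0.5 μCi/ml final for the last 4 h. Cells were precipitated with 10% TCA and counted by liquid scintillation. Mean ± SD, n=4; one-way ANOVA and t-test.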

[3] = tested on: AbC1 cell line derived from Bomirski hamster melanoma; assay: [3H]-thymidine incorporation; format: cell-based
[4] = tested on: melanoma SKMEL-188; assay: Colony forming assay; format: cell-based, human; conditions: SKMEL-188, 0.1, 10 and 1000 nM, 6-10 days
Method in brief: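 SKMEL-188 cells were plated at 500 cells/well in 12-well plates in F10 medium with charcoal-stripped FBS and antibiotic-antimycotic, at 37°C in 5% CO2. They were treated at 0.1, 10 and 1000 nM, with matched ethanol dilution as vehicle control, and grown 6–10 days. Colonies were stained with 0.1% […], then counted and sized from photographs. CFU = colonies/cells plated ×100. Mean ± SEM, n=3 or 4.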

[5] = tested on: HaCaT keratinocytes; assay: Proliferation of HaCaT keratinocytes; format: cell-based, human; conditions: for EC50: read-out: EC50, inhibition of proliferation

Compound | translocation of VDR-GFP fusion protein into the nucleus [1] | inhibition of DNA synthesis [2] | inhibition of DNA synthesis [3] | inhibition of colony formation [4] | effect on proliferation of HaCaT cells [5] | EC50 ([5]; Homo sapiens) [nM] | EC50 [5] [nM]
C[C@]12CC[C@@H]3C(=CC=C4C[C@@H](O)CC[C@]43C)[C@@H]1CC[C@@H]2C(=O)CO [21(OH)pL, 3β,21-Dihydroxy-9β,10α-pregna-5,7-dien-20-one] | significantly lower | highest inhibitory potency | efficiently inhibited DNA synthesis | less potent inhibitory effect | no effect | > 1000 | 
C=C1/C(=C\C=C2/CCC[C@]3(C)[C@@H]([C@H](C)CCCC(C)(C)O)CC[C@@H]23)C[C@@H](O)C[C@@H]1O [1,25(OH)2D3, reference compound] |  |  |  |  |  | 180 | 
C[C@]12CC[C@H]3C(=CC=C4C[C@@H](O)CC[C@@]43C)[C@@H]1CC[C@@H]2C(=O)CO [21(OH)7DHP, 3β, 21-Dihydroxypregna-5,7-dien-20-one] | induced translocation | inhibited DNA synthesis |  |  | no effect | > 1000 | 
C=C1CC[C@H](O)C/C1=C/C=C1\CCC[C@]2(C)[C@@H](C(=O)CO)CC[C@@H]12 [21(OH)pD, (5Z,7E)-3β,21-Dihydroxy-9,10-secopregna-5,7,10(19)-trien-20-one] | efficient translocation | inhibited DNA synthesis |  | best inhibition |  |  | 40
